Assay results of several laboratories.
MTNR1B: Melatonin receptor type 1B (MTNR1B, Homo sapiens, UniProt P49286)
CDK7 with cyclin H: Cyclin-dependent kinase 7, with cyclin H (CDK7, Homo sapiens, UniProt P50613)
BAZ1A: Bromodomain adjacent to zinc finger domain protein 1A (BAZ1A, Homo sapiens, UniProt Q9NRL2)

CCc1ccc2scc(CCNC(C)=O)c2c1 — Emax (MTNR1B; β-arrestin recruitment, agonist; MT2; 90 min): 75%
C[C@]12CC[C@@H]3c4ccc(O)cc4CC[C@H]3[C@@H]1CC[C@@H]2O — inhibition (CDK7 with cyclin H; enzyme activity, inhibitor, ADP detection; 10 µM): 38.3%
Cc1ccc(C(=O)Nc2ccc(CN3CCN(C)CC3)c(C(F)(F)F)c2)cc1C#Cc1cnc2cccnn12 — remaining activity (Serine/threonine-protein kinase RIO3 (RIOK3, Homo sapiens, UniProt O14730); enzyme activity, inhibitor; 23.5 nM): 93%
C[C@@H]1C(=O)O[C@H]2C[C@@]34[C@H]5C[C@@H](C(C)(C)C)[C@]36[C@@H](OC(=O)[C@@H]6O)O[C@@]4(C(=O)O5)[C@]21O — inhibition (CDK7 with cyclin H; enzyme activity, inhibitor, ADP detection; 10 µM): 35.3%
c1ccc(-c2nc(NCC(c3ccccc3)c3ccccc3)c3ccccc3n2)cc1 — remaining activity (Sodium-dependent dopamine transporter (Slc6a3, Rattus norvegicus, UniProt P23977); transporter uptake, inhibitor, radiometric; 12.8 µM): 30%
Oc1ccc(-c2nc(-c3ccncc3)c(-c3ccc(F)cc3)[nH]2)cc1 — ΔTm (BAZ1A; thermal stability, DSF; 10 µM): 0.34 °C
Cc1ccc(S(=O)(=O)NCC(=O)N2CCC[C@H]2C(=O)N[C@@H](CCCN=C(N)N)C(=O)Nc2ccc([N+](=O)[O-])cc2)cc1 — Km (Prothrombin (F2, Homo sapiens, UniProt P00734); enzyme activity, substrate, absorbance): 26.3 µM
COc1ccc2ncn(CCNC(C)=O)c2c1 — Emax (MTNR1B; GTPγS binding, agonist, radiometric; cell membranes): 89%
C[S+]([O-])c1ccc(-c2nc(-c3ccncc3)c(-c3ccc(F)cc3)[nH]2)cc1 (centres unmarked) — ΔTm (BAZ1A; thermal stability, DSF; 10 µM): 1.03 °C
COc1cc2c(CCNC(C)=O)c[nH]c2cc1I — Emax (MTNR1B; GTPγS binding, agonist, radiometric; cell membranes): 97%
COc1cc2c(cc1OC)[C@@H]1Cc3ccc(OC)c(OC)c3CN1CC2 — inhibition (CDK7 with cyclin H; enzyme activity, inhibitor, ADP detection; 10 µM): -19%
CCC(=O)NC1Cc2ccccc2C(c2ccccc2)C1 (centres unmarked) — Emax (MTNR1B; GTPγS binding, agonist, radiometric; cell membranes): 34%
COc1ccc2cc3[n+](cc2c1OC)CCc1cc2c(cc1-3)OCO2 — inhibition (CDK7 with cyclin H; enzyme activity, inhibitor, ADP detection; 10 µM): 22.3%
ON=CC1=C(C=Cc2ccccc2)CCC1 — ΔTm (Fibroblast growth factor 23 (Homo sapiens, UniProt Q9GZV9); thermal stability, DSF; 200 µM): 16.5 °C
